Compound activity as filed in PubChem.
697 NFkB inh: inhibitors of the PMA/ionomycin-induced NF-kB reporter in 697 B cells. 697 B-cell NF-kB luciferase reporter, 16 h. 330,000 compounds, 0.33% hits. inhibition, % at 4 µM. AID 435022; in the data active means inhibition above about 35%
Mdm2-MdmX inh: inhibitors of human Mdm2/MdmX interaction; inhibition, % at 8 µM; O15151+Q00987; AID 485346; 330,000 compounds, 3% hits; SaOS-2 split-luciferase Mdm2/MdmX complementation, luminescence;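 active means inhibition of at least 50% at 8 µM in the primary screen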
IMP-1 inhibitor: blocks Pseudomonas aeruginosa IMP-1 metallo-beta-lactamase. 290,000 compounds, 0.45% hits. AID 1556. purified IMP-1, nitrocefin hydrolysis, epi-absorbance fluorescence. inhibition, % at 5.6 µM;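 active means inhibition above the mean plus 3 SD of all compounds in the same screening run, cut at about 4.5% in these data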;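 further: 0% = IMP-1 with DMSO and 100% = DMSO wells lacking enzyme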
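Assay system: purified IMP-1; Quantity: IMP-1 0.2 nM before substrate addition; Medium: HEPES buffer pH 7.1 with ZnSO4 and Brij 35; Incubation: 15 min enzyme–compound preincubation, then 25 min nitrocefin reaction, 25 °C; Signal: fluorescence quenching readout, ex 480/em 530 nm; Controls: DMSO with and without IMP-1; Repeats: singlicate testing.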
Jurkat NFkB inh: inhibitors of the PMA/ionomycin-induced NF-kB reporter in Jurkat cells | PMA/ionomycin-induced NF-kB luciferase reporter, luminescence | inhibition, % at 4 µM | 330,000 compounds, 0.53% hits; in the data active means inhibition above about 50%
VIM-2 inh: inhibitors of Pseudomonas aeruginosa VIM-2 metallo-beta-lactamase; 290,000 compounds, 0.89% hits; inhibition, % at 5.6 µM; purified VIM-2, nitrocefin hydrolysis, epi-absorbance fluorescence;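 active means inhibition above the mean of all tested compounds plus 3 SD, cutoff set per screening run, cut at about 7.5% in these data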;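 further: red hydrolysis product quenches plate fluorescence so inhibitors raise well fluorescence; 0% = enzyme with DMSO and 100% = DMSO without enzyme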
aSyn UTR inh: 5' untranslated region of α-synuclein, MLPCN primary screen; alpha-synuclein 5'UTR reporter, inhibitor activity; inhibition, % (tested at 7.5 µM); 300,000 compounds, 0.82% hits; in the data active means inhibition above about 60%;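 further: H4 neuroglioblastoma cells stably carrying SNCA 5'UTR luciferase fusion; 0% = DMSO wells and 100% = positive control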
* = called active by the depositor; x = not tested or not shown. An excerpt weighted towards active compounds, which were near 4.7% of everything screened.

SMILES | 697 NFkB inh | Mdm2-MdmX inh | IMP-1 inhibitor | Jurkat NFkB inh | VIM-2 inh | aSyn UTR inh
OCc1nnc2c3ccccc3c(-c3ccccc3)nn12 | 0 | 16 | 2 | 4 | 11* | 30
CN1CCc2c(OCc3ccc(F)cc3)cccc2C1=O | 4 | -9 | 23* | -2 | 1 | 0
CCOC(=O)COc1ccc2c3c(c(=O)oc2c1C)CCC3 | 4 | 1 | -1 | 4 | 8.1* | -17
Cc1ccc(C(=O)O)cc1N=Cc1cc(Br)cc(Br)c1O | x | x | -2 | x | -4 | -6
CCOC(=O)c1c[nH]c2c(C(=O)c3ccccc3)cc(Cl)cc2c1=O | x | x | -3 | x | 7.7* | 20
COc1ccc(OC)c(/C=C/C(=O)OCC(=O)NC2CCCCCCC2)c1 | 2 | 26 | x | 9 | x | x
C=C1c2cc(OC)ccc2NC(=O)N1CC | -12 | 10 | 5.8* | -24 | 2 | 28
CCCCn1c(CCn2nc(C)c(Br)c2C)n[nH]c1=S | -3 | 3 | 1 | 5 | 8.1* | 11
Cc1ccc2c(c1)C(=O)C(=O)N2CC(=O)OC(C)C | 11 | 17 | -1 | 19 | -2 | 5
CCOCCCN1C(=O)CN(C2CCC(C)CC2)C(=O)C1c1ccc(C)cc1 (stereo unspecified) | 4 | 5 | -2 | 6 | -3 | -33
CCC1CCCCN1CCCNC(=O)c1cc2c(=O)[nH]c3ccccc3c2n1C (stereo unspecified) | -4 | 2 | -2 | 3 | 8.9* | -7
CN(C)c1ncc(C2=C(Cl)C(=O)C(N3CCCC3)=C(Cl)C2=O)s1 | 1 | -17 | 5.2* | 14 | 0 | -70
COc1cc(/C=C2\CCn3c2nc2cc(C(=O)O)ccc2c3=O)ccc1OC(F)F | -13 | -14 | 1 | -29 | 2 | -14
O=C(NC1CCS(=O)(=O)C1)c1ccc(N2CCCCC2)c([N+](=O)[O-])c1 (stereo unspecified) | -7 | -12 | -1 | -2 | 0 | 14
O=C(CCc1ccccc1)NN1C(=O)C2C3C=CC(C3)C2C1=O (stereo unspecified) | 8 | 5 | -1 | 10 | 1 | 15
Cc1ccsc1/C=N\NC(=O)c1n[nH]c2c1CCC2 | -107 | 3 | -4 | 37 | -2 | 69*
O=C(c1ccccc1Cc1ccccc1)N1CCN(S(=O)(=O)c2ccccc2[N+](=O)[O-])CC1 | 10 | 23 | x | 4 | x | 7
O=C(Nc1ccc(Cl)cn1)C1CCN(c2ncnc3c2nc2n3CCCCC2)CC1 | -52 | 40 | 0 | 14 | 3 | 0
COc1cc(C(=O)NC(=S)Nc2ccc([N+](=O)[O-])cc2)cc(OC)c1OC | -2 | -3 | 4.6* | 1 | -1 | -6
N/C(=N\OC(=O)c1cccc(Br)c1)c1ccccn1 | -180 | -66 | -1 | -129 | -4 | 72*
Cc1cc(N2CCN(c3nc(-c4ccc([N+](=O)[O-])cc4)cs3)CC2)c2ccccc2n1 | -1 | 42 | -2 | 16 | -2 | 66*
CS(=O)(=O)Nc1ccc(C(=O)Nc2ccccc2Cl)cc1 | 17 | 21 | -4 | -6 | -2 | -13
Cc1cccc(/C=N\NC(=O)c2ccc(Cl)cc2)c1O | -186 | 30 | -3 | -13 | -1 | 57
CCN1/C(=C/c2ccc3cc(C)ccc3[n+]2C)Sc2ccc3sccc3c21 | x | x | 18* | x | 2 | x
Cc1c(C=O)c2ccccn2c1C(=O)c1cccs1 | 1 | 41 | -2 | -11 | 8.3* | 14
SMILES | 697 NFkB inh | Mdm2-MdmX inh | IMP-1 inhibitor | Jurkat NFkB inh | VIM-2 inh | aSyn UTR inh
O=C1c2ccccc2S(=O)(=O)c2cc(N3CCOCC3)ccc21 | -172 | 45 | x | -62 | x | 76*
O=C(COC(=O)/C=C/c1ccccc1Cl)NC(=O)NC1CCCC1 | 20 | 12 | x | -1 | x | x
COc1ccccc1NC(=O)c1ccc(NC(=O)CN2C(=O)CN(C)C2=O)cc1 | 14 | 16 | 2 | 11 | 2 | 17
CN(C)C1(CN=Cc2cc(Cl)cc([N+](=O)[O-])c2O)CCCCC1 | -2 | 13 | 5.7* | -18 | -4 | 13
COc1ccc(-c2cc(-c3ccccc3)nc(N3CCCC3)n2)cc1OC | -4 | 34 | 4.8* | -13 | -2 | 26
O=C(CSc1ccc2nnc(-c3cccs3)n2n1)N1CCCC1 | 0 | 31 | -5 | 6 | 8.1* | 11
COC(=O)c1cccc(NC(=O)/C=C/c2ccc3c(c2)OCO3)c1 | -42 | -4 | 0 | 25 | -1 | 102*
O=C(O)c1ccc(N/N=C/c2ccc(OC(=O)c3cccc(Cl)c3)cc2)cc1 | 34 | -1 | -2 | 44 | -1 | 76*
Cc1sc(-c2ccncc2)nc1OC(=O)c1cc(Cl)cc(Cl)c1 | 29 | 22 | 5.7* | 2 | -2 | -9
COc1cccc(C(=O)Nc2ccc(N3CCN(Cc4ccccc4)CC3)cc2)c1 | -17 | -6 | -3 | 3 | -1 | -47
COc1cccc(CN2CCNC(=O)C2CC(=O)NCCN2CCCCC2=O)c1 (stereo unspecified) | 6 | 1 | -2 | 8 | -2 | 9
CCOC(=O)Cn1nc(-c2ccccc2)c2ccccc2c1=O | -43 | -3 | 5.2* | -6 | 1 | -35
O=C(CSc1nnc(-c2ccccc2)o1)Nc1ccccc1F | -159 | -6 | 3 | -33 | -1 | 74*
COc1ccc(CCC(=O)Nc2nc(C)c(C(=O)N(C)C)s2)cc1 | -12 | -5 | 11* | -14 | -4 | 13
O=C1c2ccccc2/C(=C\C#Cc2ccccn2)N1c1ccccc1 | -111 | 20 | x | -5 | x | x
CCCCCCc1cc2cc(C(N)=O)c(=N)oc2cc1O | -14 | 8 | -3 | -19 | -3 | 30
O=C(CSc1ncccn1)N/N=C/c1ccccc1[N+](=O)[O-] | 11 | 1 | -5 | -11 | -7 | -22
Cc1nc2ccc3nc(NC(=O)C4COc5ccccc5O4)sc3c2s1 (stereo unspecified) | -28 | 3 | -3 | -5 | -3 | 3
Cc1ccc(OCC(=O)Nc2ccc(S(=O)(=O)N(C)C3CCN(C)CC3)cc2)c(C)c1 | -21 | 23 | -1 | -16 | 0 | 4
Cc1nnc2ccc(-c3cccc(NC(=O)c4ccc(Br)o4)c3)nn12 | 25 | 14 | -3 | 2 | 10* | -10
CCC(C)N1C(=O)S/C(=C/c2ccc(N3CCOCC3)cc2C)C1=O (stereo unspecified) | -78 | -32 | 0 | -93 | -4 | -167
Cc1nc(NCc2ccccn2)c2c3c(sc2n1)CCCC3 | -6 | -4 | -4 | 8 | 5 | 21
CN(C(=O)COC(=O)C1CCN(S(=O)(=O)c2ccc3c(c2)OCCO3)CC1)C1CCCCC1 | 9 | -17 | x | -11 | x | 10
Cc1ccc(C(=O)NCCN(C)C)cc1C | 3 | 9 | 5.4* | -6 | -3 | 17
Cc1ccccc1NC(=S)N=Nc1c(O)n(C)c2ccc(S(=O)(=O)N3CCOCC3)cc12 | -21 | 43 | -3 | 14 | -2 | 78*
CN(C)CCSc1nnc2[nH]c3ccccc3c2n1 | 11 | -48 | -1 | -16 | 10* | -29
